# Experimental data collected from several papers.
# Lines come from different studies, so protocols differ. pIC50: −log10 of the molar value.
# Read-out: DPPH scavenging
SMILES,assay,conditions,endpoint,result
CCOC(=O)C1=C(CSC2=NCCS2)NC(=O)NC1c1ccc(F)cc1F (centres unmarked),,,pIC50,3.86
Cc1ccccc1NC(=O)CSc1nc2ccccc2cc1C=Nn1c(S)nnc1-c1ccccc1,,,pIC50,3.88
C=C(C)[C@@H]1CC[C@]2(C)CC[C@]3(C)[C@H](CC[C@@H]4[C@@]5(C)CC[C@H](O)C(C)(C)[C@@H]5CC[C@]43C)[C@@H]12,absorbance,,IC50,18.6 µg/mL
CCOC(=O)C1=C(CSC2=NCCS2)NC(=O)NC1c1ccc(OC)cc1 (centres unmarked),,,pIC50,3.86
CCCCCCCCCCC1NCCc2cc(O)c(O)cc21 (centres unmarked),absorbance,"30 min, dark",pIC50,4.22
CCOC(=O)C1=C(CCl)NC(=O)NC1c1cccc(F)c1 (centres unmarked),,,pIC50,3.75
CCCCCCCCCCCCCCCC1NCCc2cc(O)c(O)cc21 (centres unmarked),absorbance,"30 min, dark",pIC50,4.43
O=C(O[C@@H]1COC(=O)c2cc(O)c(O)c(O)c2-c2c(cc(O)c(O)c2O)C(=O)O[C@H]1[C@@H]1OC(=O)c2cc(O)c(O)c(O)c2-c2c(O)c(O)c(O)c3c2C(=O)O[C@H]1[C@@H]3O)c1cc(O)c(O)c(O)c1,absorbance,,IC50,5.37 µg/mL
Cc1ccc(NC(=O)CSc2nc3ccccc3cc2C=Nn2c(S)nnc2-c2ccccc2)cc1,,,pIC50,3.92
CCOC(=O)C1=C(CCl)NC(=O)NC1c1cccc(OC)c1 (centres unmarked),,,pIC50,4.06
O=C1O[C@H]([C@@H](O)CO)C(O)=C1O,absorbance,"30 min, dark",pIC50,4.51
CCOC(=O)C1=C(CCl)NC(=O)NC1c1ccccc1 (centres unmarked),,,pIC50,3.68
O=c1c(O)c(-c2ccc(O)c(O)c2)oc2cc(O)cc(O)c12,,,pIC50,4.73
CCCCCCCCCCCCCCCCCCc1ccc(O)cc1,,,pIC50,3.69
CCCCCC1NCCc2cc(O)c(O)cc21 (centres unmarked),absorbance,"30 min, dark",pIC50,4.20
CCOC(=O)C1=C(CCl)NC(=O)NC1c1cccc(Cl)c1 (centres unmarked),,,pIC50,3.98
COc1cc(C2NCCc3cc(O)c(O)cc32)cc(OC)c1O (centres unmarked),absorbance,"30 min, dark",pIC50,4.95
O=C1O[C@H]([C@@H](O)CO)C(O)=C1O,absorbance,30 min,pIC50,4.05
COc1cccc(C2NCCc3cc(O)c(O)cc32)c1O (centres unmarked),absorbance,"30 min, dark",pIC50,5.19
O=C1O[C@H]([C@@H](O)CO)C(O)=C1O,,,IC50,9.1 µg/mL
